According to ChEMBL document CHEMBL3044834, “Novel protoporphyrinogen oxidase inhibitors: 3H-pyrazolo[3,4-d][1,2,3]triazin-4-one derivatives” (J Agric Food Chem, 2008):

Tests used:
Format in all cases: functional
[1] = test system: Brassica rapa subsp. oleifera; experiment: Herbicidal activity against Brassica rapa subsp. oleifera assessed as inhibition of fresh weed plant weight at 375 g/ha using pre-emergence treatment protocol
[2] = test system: Digitaria sanguinalis; experiment: Herbicidal activity against Digitaria sanguinalis (hairy crabgrass) assessed as inhibition of fresh weed plant weight at 1500 g/ha using post-emergence treatment protocol
Procedure, shortened: (§1)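 Test compounds made up as emulsions by dissolving in 100 µL N,N-dimethylformamide, then adding a little Tween 20 and water. For post-emergence, weed seedlings at one leaf and one stem were sprayed at the same rates as the pre-emergence test. Fresh weight was recorded 15 days after treatment and expressed as percent inhibition versus controls. All treatments were run in triplicate.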

[3] = test system: Amaranthus retroflexus; experiment: Herbicidal activity against Amaranthus retroflexus assessed as inhibition of fresh weed plant weight at 187.5 g/ha using pre-emergence treatment protocol
[4] = test system: Brassica rapa subsp. oleifera; experiment: Herbicidal activity against Brassica rapa subsp. oleifera assessed as inhibition of fresh weed plant weight at 750 g/ha using pre-emergence treatment protocol
[5] = test system: Echinochloa crus-galli; experiment: Herbicidal activity against Echinochloa crus-galli (barnyard grass) assessed as inhibition of fresh weed plant weight at 1500 g/ha using post-emergence treatment protocol; procedure, shortened: as §1
[6] = test system: Brassica rapa subsp. oleifera; experiment: Herbicidal activity against Brassica rapa subsp. oleifera assessed as inhibition of fresh weed plant weight at 1500 g/ha using post-emergence treatment protocol; procedure, shortened: as §1
[7] = test system: Echinochloa crus-galli; experiment: Herbicidal activity against Echinochloa crus-galli (barnyard grass) assessed as inhibition of fresh weed plant weight at 187.5 g/ha using pre-emergence treatment protocol; procedure, shortened: as §1
[8] = test system: Digitaria sanguinalis; experiment: Herbicidal activity against Digitaria sanguinalis (hairy crabgrass) assessed as inhibition of fresh weed plant weight at 750 g/ha using pre-emergence treatment protocol
[9] = test system: Echinochloa crus-galli; experiment: Herbicidal activity against Echinochloa crus-galli (barnyard grass) assessed as inhibition of fresh weed plant weight at 375 g/ha using pre-emergence treatment protocol; procedure, shortened: as §1
[10] = test system: Digitaria sanguinalis; experiment: Herbicidal activity against Digitaria sanguinalis (hairy crabgrass) assessed as inhibition of fresh weed plant weight at 93.75 g/ha using pre-emergence treatment protocol
[11] = test system: Brassica rapa subsp. oleifera; experiment: Herbicidal activity against Brassica rapa subsp. oleifera assessed as inhibition of fresh weed plant weight at 93.75 g/ha using pre-emergence treatment protocol
[12] = test system: Amaranthus retroflexus; experiment: Herbicidal activity against Amaranthus retroflexus assessed as inhibition of fresh weed plant weight at 1500 g/ha using post-emergence treatment protocol; procedure, shortened: as §1
[13] = test system: Echinochloa crus-galli; experiment: Herbicidal activity against Echinochloa crus-galli (barnyard grass) assessed as inhibition of fresh weed plant weight at 93.75 g/ha using pre-emergence treatment protocol
[14] = test system: Amaranthus retroflexus; experiment: Herbicidal activity against Amaranthus retroflexus assessed as inhibition of fresh weed plant weight at 93.75 g/ha using pre-emergence treatment protocol
[15] = test system: Amaranthus retroflexus; experiment: Herbicidal activity against Amaranthus retroflexus assessed as inhibition of fresh weed plant weight at 375 g/ha using pre-emergence treatment protocol
[16] = test system: Brassica rapa subsp. oleifera; experiment: Herbicidal activity against Brassica rapa subsp. oleifera assessed as inhibition of fresh weed plant weight at 187.5 g/ha using pre-emergence treatment protocol
[17] = test system: Amaranthus retroflexus; experiment: Herbicidal activity against Amaranthus retroflexus assessed as inhibition of fresh weed plant weight at 750 g/ha using pre-emergence treatment protocol; procedure, shortened: as §1
[18] = test system: Brassica rapa subsp. oleifera; experiment: Herbicidal activity against Brassica rapa subsp. oleifera assessed as inhibition of fresh weed plant weight at 1500 g/ha using pre-emergence treatment protocol
[19] = test system: Digitaria sanguinalis; experiment: Herbicidal activity against Digitaria sanguinalis (hairy crabgrass) assessed as inhibition of fresh weed plant weight at 187.5 g/ha using pre-emergence treatment protocol
[20] = test system: Echinochloa crus-galli; experiment: Herbicidal activity against Echinochloa crus-galli (barnyard grass) assessed as inhibition of fresh weed plant weight at 1500 g/ha using pre-emergence treatment protocol
[21] = test system: Echinochloa crus-galli; experiment: Herbicidal activity against Echinochloa crus-galli (barnyard grass) assessed as inhibition of fresh weed plant weight at 750 g/ha using pre-emergence treatment protocol
[22] = test system: Amaranthus retroflexus; experiment: Herbicidal activity against Amaranthus retroflexus assessed as inhibition of fresh weed plant weight at 1500 g/ha using pre-emergence treatment protocol
[23] = test system: Digitaria sanguinalis; experiment: Herbicidal activity against Digitaria sanguinalis (hairy crabgrass) assessed as inhibition of fresh weed plant weight at 1500 g/ha using pre-emergence treatment protocol
[24] = test system: Digitaria sanguinalis; experiment: Herbicidal activity against Digitaria sanguinalis (hairy crabgrass) assessed as inhibition of fresh weed plant weight at 375 g/ha using pre-emergence treatment protocol
[25] = test system: Brassica rapa subsp. oleifera; experiment: Herbicidal activity against Brassica rapa subsp. oleifera assessed as inhibition of fresh weed plant weight at 375 g/ha using post-emergence treatment protocol; procedure, shortened: as §1
[26] = test system: Echinochloa crus-galli; experiment: Herbicidal activity against Echinochloa crus-galli (barnyard grass) assessed as inhibition of fresh weed plant weight at 187.5 g/ha using post-emergence treatment protocol; procedure, shortened: as §1
[27] = test system: Brassica rapa subsp. oleifera; experiment: Herbicidal activity against Brassica rapa subsp. oleifera assessed as inhibition of fresh weed plant weight at 187.5 g/ha using post-emergence treatment protocol; procedure, shortened: as §1
[28] = test system: Digitaria sanguinalis; experiment: Herbicidal activity against Digitaria sanguinalis (hairy crabgrass) assessed as inhibition of fresh weed plant weight at 187.5 g/ha using post-emergence treatment protocol; procedure, shortened: as §1
[29] = test system: Amaranthus retroflexus; experiment: Herbicidal activity against Amaranthus retroflexus assessed as inhibition of fresh weed plant weight at 375 g/ha using post-emergence treatment protocol; procedure, shortened: as §1
[30] = test system: Digitaria sanguinalis; experiment: Herbicidal activity against Digitaria sanguinalis (hairy crabgrass) assessed as inhibition of fresh weed plant weight at 750 g/ha using post-emergence treatment protocol; procedure, shortened: as §1
[31] = test system: Amaranthus retroflexus; experiment: Herbicidal activity against Amaranthus retroflexus assessed as inhibition of fresh weed plant weight at 750 g/ha using post-emergence treatment protocol; procedure, shortened: as §1
[32] = test system: Echinochloa crus-galli; experiment: Herbicidal activity against Echinochloa crus-galli (barnyard grass) assessed as inhibition of fresh weed plant weight at 375 g/ha using post-emergence treatment protocol; procedure, shortened: as §1
[33] = test system: Amaranthus retroflexus; experiment: Herbicidal activity against Amaranthus retroflexus assessed as inhibition of fresh weed plant weight at 187.5 g/ha using post-emergence treatment protocol; procedure, shortened: as §1
[34] = test system: Echinochloa crus-galli; experiment: Herbicidal activity against Echinochloa crus-galli (barnyard grass) assessed as inhibition of fresh weed plant weight at 750 g/ha using post-emergence treatment protocol; procedure, shortened: as §1
[35] = test system: Brassica rapa subsp. oleifera; experiment: Herbicidal activity against Brassica rapa subsp. oleifera assessed as inhibition of fresh weed plant weight at 750 g/ha using post-emergence treatment protocol; procedure, shortened: as §1
[36] = test system: Digitaria sanguinalis; experiment: Herbicidal activity against Digitaria sanguinalis (hairy crabgrass) assessed as inhibition of fresh weed plant weight at 375 g/ha using post-emergence treatment protocol; procedure, shortened: as §1

`CCCN1C(=O)COc2cc(F)c(-n3nnc4c(cnn4C)c3=O)cc21` gave an inhibition at 375 g/ha [1] of 57.1%, an inhibition at 1500 g/ha [2] of 47.5% and an inhibition at 187.5 g/ha [3] of 89.5%. It also gave an inhibition at 750 g/ha [4] of 79.9%, an inhibition at 1500 g/ha [5] of 46.9% and an inhibition at 1500 g/ha [6] of 20.5%. For the same compound, the inhibition at 187.5 g/ha [7] was 28.4%, the inhibition at 750 g/ha [8] was 87.8% and the inhibition at 375 g/ha [9] was 69.6%. It also gave an inhibition at 93.75 g/ha [10] of 3.9%, an inhibition at 93.75 g/ha [11] of 32.2% and an inhibition at 1500 g/ha [12] of 54.1%. For the same compound, the inhibition at 93.75 g/ha [13] was 0%, the inhibition at 93.75 g/ha [14] was 83.8% and the inhibition at 375 g/ha [15] was 93.2%. The inhibition at 187.5 g/ha [16] was 38.5%, the inhibition at 750 g/ha [17] was 95.3% and the inhibition at 1500 g/ha [18] was 100%. The inhibition at 187.5 g/ha [19] was 14.2%, the inhibition at 1500 g/ha [20] was 94.8% and the inhibition at 750 g/ha [21] was 91.2%. It also gave an inhibition at 1500 g/ha [22] of 100%, an inhibition at 1500 g/ha [23] of 94.1% and an inhibition at 375 g/ha [24] of 65.4%.

For `C#CCOc1cc(-n2nnc3c(cnn3CC=C)c2=O)c(F)cc1Cl`, the inhibition at 375 g/ha [25] was 3.4%, the inhibition at 375 g/ha [1] was 0% and the inhibition at 187.5 g/ha [26] was 7.3%. For the same compound, the inhibition at 1500 g/ha [2] was 41.3%, the inhibition at 187.5 g/ha [3] was 21.3% and the inhibition at 187.5 g/ha [27] was 0%. For the same compound, the inhibition at 750 g/ha [4] was 0%, the inhibition at 1500 g/ha [5] was 38.3% and the inhibition at 1500 g/ha [6] was 18.5%. For the same compound, the inhibition at 187.5 g/ha [7] was 0%, the inhibition at 187.5 g/ha [28] was 0% and the inhibition at 750 g/ha [8] was 17.4%. It also gave an inhibition at 375 g/ha [9] of 0%, an inhibition at 375 g/ha [29] of 12.2% and an inhibition at 750 g/ha [30] of 19.4%. For the same compound, the inhibition at 750 g/ha [31] was 41.5%, the inhibition at 1500 g/ha [12] was 88.6% and the inhibition at 375 g/ha [15] was 27.9%. It also gave an inhibition at 187.5 g/ha [16] of 0%, an inhibition at 750 g/ha [17] of 41% and an inhibition at 1500 g/ha [18] of 7.4%. For the same compound, the inhibition at 187.5 g/ha [19] was 6.5%, the inhibition at 375 g/ha [32] was 11.2% and the inhibition at 1500 g/ha [20] was 0%. It also gave an inhibition at 187.5 g/ha [33] of 7.3%, an inhibition at 750 g/ha [21] of 0% and an inhibition at 1500 g/ha [22] of 87%. For the same compound, the inhibition at 1500 g/ha [23] was 37.4%, the inhibition at 750 g/ha [34] was 17.1% and the inhibition at 750 g/ha [35] was 7.4%. It also gave an inhibition at 375 g/ha [36] of 0% and an inhibition at 375 g/ha [24] of 13%.

For `C=CCOc1cc(-n2nnc3c(cnn3CC=C)c2=O)c(F)cc1Cl`, the inhibition at 375 g/ha [25] was 0%, the inhibition at 375 g/ha [1] was 11.9% and the inhibition at 187.5 g/ha [26] was 2.4%. For the same compound, the inhibition at 1500 g/ha [2] was 23.1%, the inhibition at 187.5 g/ha [3] was 1.6% and the inhibition at 187.5 g/ha [27] was 0%. The inhibition at 750 g/ha [4] was 16.4%, the inhibition at 1500 g/ha [5] was 32.3% and the inhibition at 1500 g/ha [6] was 10.3%. For the same compound, the inhibition at 187.5 g/ha [7] was 6.5%, the inhibition at 187.5 g/ha [28] was 0% and the inhibition at 750 g/ha [8] was 4.3%. It also gave an inhibition at 375 g/ha [9] of 10%, an inhibition at 375 g/ha [29] of 85.4% and an inhibition at 750 g/ha [30] of 11.1%. It also gave an inhibition at 750 g/ha [31] of 100%, an inhibition at 1500 g/ha [12] of 100% and an inhibition at 375 g/ha [15] of 27.9%. The inhibition at 187.5 g/ha [16] was 9%, the inhibition at 750 g/ha [17] was 34.4% and the inhibition at 1500 g/ha [18] was 30.5%. The inhibition at 187.5 g/ha [19] was 0%, the inhibition at 375 g/ha [32] was 18% and the inhibition at 1500 g/ha [20] was 30.1%. It also gave an inhibition at 187.5 g/ha [33] of 12.2%, an inhibition at 750 g/ha [21] of 16.9% and an inhibition at 1500 g/ha [22] of 60.1%. The inhibition at 1500 g/ha [23] was 10.5%, the inhibition at 750 g/ha [34] was 22% and the inhibition at 750 g/ha [35] was 2.9%. It also gave an inhibition at 375 g/ha [36] of 0% and an inhibition at 375 g/ha [24] of 0%.
